Experimental data published in ChEMBL document CHEMBL1129793, “Quantitative structure-activity relationships for the in vitro antimycobacterial activity of pyrazinoic acid esters” (J Med Chem, 1996).

Assays:
[1] = T1/2 in equine serum; type: ADME, organism-based, Equus caballus; conditions: horse
Outline: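 Ester from a 1 mg/mL stock was mixed with 5% aqueous equine serum in 0.01 M KH2PO4, pH 7.2. Remaining ester was measured by isocratic reverse-phase HPLC (80% acetonitrile/20% 0.1 M sodium acetate, pH 5.0), with UV detection at 265 nm against a standard curve. Half-life is the time to 50% conversion to the acid.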

[2] = Partition coefficient (logP); type: physicochemical; conditions: octanol/water
Mycobacterium avium [3] = assay: In vitro activity against Mycobacterium avium (MAC-101).; type: functional
Outline: (§1)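 Broth macrodilution MIC. Cultures were grown in modified Middlebrook 7H10 broth (agar and malachite green omitted) with 10% OADC and 0.05% Tween 80, shaken at 37 °C for 3 days, then diluted in 7H10 broth to 1 Klett unit/mL. Test agents were dissolved in water or DMSO and filter-sterilised, then serially diluted 2-fold in 7H10 broth at pH 5.8. Tubes were shaken at 37 °C for 7–10 days, with a drug-free control. MIC was the lowest concentration with no visible turbidity, expressed in mmol/L.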

[4] = system: Mycobacterium tuberculosis; assay: In vitro activity against Mycobacterium tuberculosis (ATCC 27294); type: functional; outline: as §1
[5] = system: Mycobacterium tuberculosis; assay: In vitro activity against Mycobacterium tuberculosis (ATCC 35801); type: functional; outline: as §1
[6] = system: Mycobacterium tuberculosis; assay: In vitro activity against Mycobacterium tuberculosis (ATCC 35828); type: functional; outline: as §1
Mycobacterium kansasii = assay: in vitro activity against Mycobacterium kansasii (SWK).; type: functional
Outline: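 M. kansasii clinical isolate SWK was grown 3 days at 37 °C with shaking in modified Middlebrook 7H10 broth with 10% OADC and 0.05% Tween 80, then diluted. It was tested in serial 2-fold dilutions in 7H10 broth at pH 5.8, shaken at 37 °C for 7–10 days, with a drug-free control. MIC was the lowest concentration giving no visible turbidity, expressed in mmol/L.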

Mycobacterium avium [7] = assay: In vitro activity against Mycobacterium avium (ATCC 49601).; type: functional; outline: as §1

| SMILES | half-life [1] | logP [2] | Log 1/MMIC (Mycobacterium avium [3]) | Log 1/MMIC [4] | Log 1/MMIC [5] | Log 1/MMIC [6] | Log 1/MMIC (Mycobacterium kansasii) | Log 1/MMIC (Mycobacterium avium [7]) |
| --- | --- | --- | --- | --- | --- | --- | --- | --- |
| CCCCCCCCCCCOC(=O)c1cnc(Cl)cn1 | 6 min | 5.98 | 1.291 | 3.097 | 2.796 | 2.796 | 3.717 | 1.592 |
| CCCCCCCCCCOC(=O)c1cnc(Cl)cn1 | 1.9 min | 5.48 | 0.97 |  | 3.077 |  | 2.776 | 1.271 |
| CCCCCCC(C)(CCCCC)OC(=O)c1cnc(Cl)cn1 (configuration not stated) | 1410 min | 6.45 | 0.726 | 2.232 |  | 1.329 | 1.63 | 0.726 |
| CCCCCC(CC)OC(=O)c1cnc(Cl)cn1 (configuration not stated) | 7 min | 4.24 | 0.626 | 2.734 | 3.035 | 3.035 | 3.955 | 0.927 |
| CCCCCCC(CCCCCC)OC(=O)c1cnc(Cl)cn1 | 60 min | 7.04 | 1.329 | 3.135 |  |  | 2.834 | 0.726 |
| CCCCCCCC(C)(CCCC)OC(=O)c1cnc(Cl)cn1 (configuration not stated) | 600 min | 6.44 | 0.124 | 1.63 | 1.931 |  | 1.329 | 0.124 |
| CCCCCCCCOC(=O)c1cnc(Cl)cn1 | 1.3 min | 4.48 | 1.228 | 3.654 |  |  | 3.955 | 1.228 |
| CCCCCOC(=O)c1cnc(Cl)cn1 | 3.2 min | 2.73 | 0.854 | 3.581 | 2.961 | 3.262 | 3.882 | 0.854 |
| CCOC(=O)c1cnc(Cl)cn1 | 110 min | 1.19 | 0.164 | 2.271 |  | 1.067 | 1.97 | 0.164 |
| CCCCCCC(C)OC(=O)c1cnc(Cl)cn1 (configuration not stated) | 28.2 min | 3.63 | 0.927 |  |  |  | 3.035 | 0.927 |
| CCCCCCCCCCCC(C)OC(=O)c1cnc(Cl)cn1 (configuration not stated) | 50 min | 6.25 | 0.124 | 2.232 | 2.834 | 2.834 | 3.754 | 1.027 |
| CCCCCCCCCC(C)OC(=O)c1cnc(Cl)cn1 (configuration not stated) | 29.6 min | 5.25 | 1.291 | 3.087 | 3.398 | 2.495 | 3.097 | 1.291 |
| O=C(OCc1ccccc1)c1cnc(Cl)cn1 | 5 min | 2.39 | 1.493 |  | 2.697 |  | 2.396 | 1.794 |
| CC(C)(C)OC(=O)c1cnc(Cl)cn1 | 1200 min | 1.7 | 0.225 | 1.73 | 2.031 | 1.73 | 2.633 | 2.33 |
| CCCOC(=O)c1cnc(Cl)cn1 | 18.7 min | 1.67 | 1.098 | 3.524 | 3.825 |  | 2.904 | 1.098 |
| CCCCCCCOC(=O)c1cnc(Cl)cn1 | 3.2 min | 3.87 | 1.506 | 3.631 |  |  | 3.932 | 1.205 |
| CCC(C)(CC)OC(=O)c1cnc(Cl)cn1 | 1020 min | 2.74 | -0.023 | 1.482 | 1.482 | 1.783 | 2.084 | -0.023 |
| CCCCCCOC(=O)c1cnc(Cl)cn1 | 2.2 min | 3.36 | 0.88 | 3.288 | 3.288 | 2.686 | 4.21 | 1.181 |
